Assay results reported in PubChem BioAssay AID1515 (The Scripps Research Institute Molecular Screening Center, 2009).
Hit rate of the full screen: of about 220,000 compounds, about 440 (0.2%) were called active.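 How the source made its calls: active means inhibition above the campaign mean of all tested compounds plus 3 SD (cut at about 14% in these data); inactive means the rest.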 The entries come from a sample that favours actives as a whole.

molecular target: Serine hydrolase RBBP9 (Homo sapiens) (UniProt O75884); assay: human RBBP9 inhibitors, primary screen, biochemical, fluorescence polarization, FP-Rh probe, HTS (AID 1515); conditions: recombinant RBBP9, FP-Rh probe fluorescence polarization; at 7.94 µM; stronger effect = higher value
Summary of the method: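 Test system: recombinant human RBBP9. Quantity: 2.5 µM RBBP9 dispensing solution, before mixing. Detection: FP readout at 525/598 nm. Reagent: Serine-hydrolase probe FP-Rh, 375 nM pre-mixing. Measure: % inhibition. Control set: DMSO-treated enzyme wells and wells lacking RBBP9. Buffer or medium: Tris-NaCl-Pluronic buffer, pH 8.0. Times: preincubation 30 min plus labeling 45 min at 25 °C.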

Chain of Serine hydrolase RBBP9 (Homo sapiens) (O75884 whole entry, looked up): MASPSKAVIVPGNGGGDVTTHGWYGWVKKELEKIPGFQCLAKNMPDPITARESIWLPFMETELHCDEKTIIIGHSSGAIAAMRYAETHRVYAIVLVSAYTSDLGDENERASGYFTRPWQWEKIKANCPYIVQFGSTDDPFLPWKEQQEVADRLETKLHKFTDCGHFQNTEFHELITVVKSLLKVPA

Structure (SMILES) | inhibition
CS(=O)(=O)c1ccc(Cl)c(NC(=O)Nc2ccccc2)c1 | -8.09% (inactive)
O=C(NNC1CC(=O)N(c2cccc(Cl)c2)C1=O)c1cccnc1 (stereo not drawn) | -9.81% (inactive)
CC(=O)NC1=NN(C(C)=O)C(C)(CCS(=O)(=O)c2ccc(Cl)c(Cl)c2)S1 (stereo not drawn) | -8.22% (inactive)
Cc1nc(SCC(=O)N2CC(=O)Nc3ccccc32)c2c(C)c(C)sc2n1 | -7.82% (inactive)
Cc1cc([N+](=O)[O-])nn1CCCC(=O)Nc1cccnc1Cl | -5.84% (inactive)
Cc1ccc(C)c(S(=O)(=O)N2CCN(CC(=O)Nc3ccc([N+](=O)[O-])cc3)CC2)c1 | -5.91% (inactive)
Cn1sc(=O)c2cc(S(=O)(=O)NC3CC3)ccc21 | 33.3% (active)
CSc1ccccc1NC(=O)CN(C)CC(=O)Nc1ccc(Cl)cc1[N+](=O)[O-] | 6.47% (inactive)
CC(C)NC(=O)C(=O)NCCCOC(C)C | -0.43% (inactive)
CN(/C(=N/S(=O)(=O)c1cccs1)c1ccccc1)c1ccc(O)cc1 | -5.39% (inactive)
O=C(NCC1CCN(Cc2ccccc2Cl)CC1)Nc1cccc(Cl)c1 | -3.66% (inactive)
O=C(NCc1ccccc1Cl)NC(=O)c1csc([N+](=O)[O-])c1 | 2.74% (inactive)
Cc1ccc(OCC(=O)N2CCN(C(=O)c3cccnc3)CC2)cc1 | -7.21% (inactive)
O=C(N/N=C/c1c(Cl)[nH]c2ccccc12)c1sc2ccccc2c1Cl | -18.2% (inactive)
CCOC(=O)C1=C(CC)OC(N)=C(C#N)C1c1ccc(F)cc1F (stereo not drawn) | -1.24% (inactive)
CCOC(=O)N1CCN(C(=S)Nc2ccc(C)cc2C)CC1 | -5.94% (inactive)
Cc1cc([N+](=O)[O-])nn1CC(=O)Nc1ccc(Cc2ccncc2)cc1 | -7.35% (inactive)
CCC(=O)c1ccc(OCC(O)CN2CCN(c3cccc(C(F)(F)F)c3)CC2)cc1 (stereo not drawn) | 17.3% (active)
Oc1c(C(c2cccs2)N2CCN(c3ccc(F)cc3)CC2)sc2ncnn12 (stereo not drawn) | -6.82% (inactive)
O=C(C1CCCO1)N1CCN(C(=S)Nc2cccc(Cl)c2)CC1 (stereo not drawn) | -9.39% (inactive)
COc1ccc(C2CC(c3ccccc3)=NN2C(=O)CSc2nccc(=O)[nH]2)cc1 (stereo not drawn) | -13.6% (inactive)
Cc1onc(-c2ccccc2Cl)c1C(=O)OCC(=O)c1ccccc1 | -7.59% (inactive)
Cc1ccc(-c2nc(C)sc2CC(=O)O)cc1 | -5.14% (inactive)
COc1ccc2c(c1)C(C)=CC(C)(C)N2C(=O)CNCc1ccc2c(c1)OCO2 | 0.21% (inactive)

Structure (SMILES) | inhibition
Cc1c(CCO)sc[n+]1CC(=O)OC12CC3CC(CC(C3)C1)C2 | 6.14% (inactive)
O=C(CNc1ccc(F)cc1F)NC(=O)NCc1ccco1 | 5.92% (inactive)
C#CCOCCOCCOCCNc1nc(N2CCN(C(=O)[C@H](C(C)C)n3cc(CCO)nn3)CC2)nc(N2CCN(C(=O)[C@H](C(C)C)n3cc(CCO)nn3)CC2)n1 | -3.79% (inactive)
Cc1cc([N+](=O)[O-])nn1Cc1ccc(F)cc1 | 16.8% (active)
Cc1ccnc(Nc2nc3ccccc3s2)n1 | -1.41% (inactive)
COc1ccc(-n2nnnc2SCc2nc(N)nc(N3CCOCC3)n2)cc1 | 14.8% (active)
CCOC(=O)CCCNC(=O)COC(=O)/C=C/c1ccc2c(c1)OCO2 | 6.07% (inactive)
COc1cc(NC(=S)NCc2ccc(S(N)(=O)=O)cc2)cc(OC)c1 | 1.34% (inactive)
O=C(Nc1nc(-c2cccnc2)cs1)c1ccccc1F | -5.59% (inactive)
COc1ccc(CCC(=O)OCC(=O)Nc2ccc(C)c(S(=O)(=O)N(C)C)c2)cc1 | -1.71% (inactive)
COc1cccc(-n2nc(C(=O)N3CCN(Cc4ccccc4)CC3)c3ccccc3c2=O)c1 | -0.83% (inactive)
CSc1sc(C(=O)NNC(=O)c2ccc(Cl)cc2)c2c1C=CCC2 | -0.01% (inactive)
O=c1c2ccccc2nc2n1C(CSCc1cccc(C(F)(F)F)c1)CS2 (stereo not drawn) | -8.83% (inactive)
Cc1ccc(C(=O)N2CCN(S(=O)(=O)N3CCOCC3)CC2)cc1 | 0.85% (inactive)
Cn1c(CSCC(=O)Nc2ccccc2)nnc1SCc1ccccc1 | 1.33% (inactive)
CC1=C(C(=O)Nc2cc(C)ccn2)C(c2cnn(C)c2)C2=C(CC(c3ccccc3)CC2=O)N1 (stereo not drawn) | -4.73% (inactive)
Cc1c(NC(=O)CN2C(=O)C(=O)N(Cc3ccccc3)C2=O)c(=O)n(-c2ccccc2)n1C | -6.97% (inactive)
O=c1[nH]c2cccnc2n1-c1ccc([N+](=O)[O-])cc1 | 4.37% (inactive)
O=C(COc1ccc(Cl)cc1)N1CCN(c2cccc(C(F)(F)F)c2)CC1 | -0.45% (inactive)
Cc1nnc(SC(C(=O)Nc2cc(Cl)cc(Cl)c2)c2ccccc2)[nH]c1=O (stereo not drawn) | -10.7% (inactive)
O=C(c1c(Cl)cccc1Cl)N1CCN(c2cccc3[nH]ccc23)CC1 | -7.2% (inactive)
O=C(CSc1nc2ccccc2s1)Nc1ccc(C(=O)O)cc1 | -5.16% (inactive)
CCOc1ccc2nc(NCCNC(=O)C(C)(C)C)c(C)cc2c1 | -3.3% (inactive)
CC(C)Oc1ccc(CCC(=O)NNC(=S)NCc2ccccc2)cc1 | -2.85% (inactive)

Structure (SMILES) | inhibition
Cc1cc(C(=O)OCC(=O)Nc2nnc(C(C)C)s2)c2ccccc2n1 | -5.01% (inactive)
CCN(CC)C(=O)N1CCN(C(=O)c2ccc(C)cn2)CC1 | 18.9% (active)
CSCCC(NC(=O)c1ccco1)C(=O)OCC(=O)Nc1ncc(Cl)c(C)c1Cl (stereo not drawn) | -5.55% (inactive)
O=C(Cc1cccs1)N/N=C/c1ccc(OCc2ccccc2)cc1 | -9.96% (inactive)
Cc1ccc(-c2cc(C(F)(F)F)n3nc(C(=O)N4CCCC4)cc3n2)cc1 | -1.99% (inactive)
CSc1ccc(S(=O)(=O)NC2CCCCC2)cc1 | 0.08% (inactive)
Cc1ccnc(N2C(=O)c3ccccc3C2Nc2ccc3c(c2)OCCO3)c1 (stereo not drawn) | 5.23% (inactive)
Cc1cc(F)ccc1S(=O)(=O)N1CCCOC1CNC(=O)C(=O)NCCC1=CCCCC1 (stereo not drawn) | 44.9% (active)
O=C(CN1CCN(c2ccc(Cl)cc2)CC1)NCc1cccs1 | -5.55% (inactive)
CCSc1ccccc1C(=O)Nc1ccc2c(c1)OCO2 | -7.81% (inactive)
CC[n+]1c(C)n(-c2ccccc2)c2ccc(NC(C)=O)cc21 | -7.36% (inactive)
O=C(CSc1nnc(SCc2ccc(Cl)cc2)s1)N/N=C/c1ccccc1Cl | -7.13% (inactive)
Nc1nnc(SCC(=O)OCc2ccc(Cl)c(Cl)c2)s1 | -1.35% (inactive)
Cc1ccc(-c2cc(C(=O)NCC3CCCO3)c3ccccc3n2)o1 (stereo not drawn) | -0.54% (inactive)
COc1cc(C2C(C(=O)OCCC#N)=C(C)NC3=C2S(=O)(=O)c2ccccc23)cc(OC)c1OC (stereo not drawn) | 21.6% (active)
COc1ccc(C2NC(=S)NC3=C2CCc2ccccc23)cc1OC (stereo not drawn) | -1.09% (inactive)
Cc1ccc(NC(=O)CN2CCC(C(N)=O)CC2)cc1[N+](=O)[O-] | 28.6% (active)
CCCc1nc(SCC(=O)Nc2ccc(S(=O)(=O)N(C)C)cc2)c2ccccc2n1 | -8.27% (inactive)
Cc1ccc2cc(CCNC(=O)c3c(-c4ccccc4Cl)noc3C)c(=O)[nH]c2c1 | -1.48% (inactive)
CN1CCN(CC(=O)Nc2cccc([N+](=O)[O-])c2)CC1 | 7.61% (inactive)
O=C(O)Cc1sc(-c2ccc(C(=O)O)cc2)nc1-c1ccccc1 | -2.34% (inactive)
O=C(c1ccc(F)cc1)N1CCC(n2nnc3ccccc32)CC1 | 1.82% (inactive)
COc1cc(/C=C2/C(=O)ON=C2C)ccc1OCc1cccc(F)c1 | -10.5% (inactive)
Cc1cc(C#N)c(SCC(N)=O)nc1-c1ccc(F)cc1 | -8.75% (inactive)

Structure (SMILES) | inhibition
O=S(=O)(NC1CC1)c1ccc2c3c(cccc13)CC2 | -3.01% (inactive)
COc1ccc(CCNC(=O)C(=O)Nc2ccc3nc4n(c(=O)c3c2)CCCCC4)cc1OC | 6.2% (inactive)
COC(=O)C1=C(C)N(C)C(=O)NC1c1ccc([N+](=O)[O-])o1 (stereo not drawn) | 4.8% (inactive)
CC(C)n1c(=S)[nH]c2cc(C(F)(F)F)ccc21 | -5.5% (inactive)
COc1ccc(S(=O)(=O)Nc2ccc(O)c(Sc3nc4ccccc4s3)c2)cc1 | -4.18% (inactive)
CCOC(=O)C1=C(N)N2C(=O)C(C)SC2=C(C(=O)OCC)C1c1cc(OC)c(OC)c(OC)c1 (stereo not drawn) | 4.66% (inactive)
COc1ccc2c(c1)C(C)=CC(C)(C)N2C(=O)Nc1ccccc1 | 14.3% (active)
CCn1c(CNC(=O)c2ccccc2)nnc1SCC(=O)N1CCN(c2ccccc2)CC1 | -8.71% (inactive)
Cc1ccc2nc(SCc3cn4c(C)cc(C)nc4n3)[nH]c2c1 | -9.49% (inactive)
COC(=O)Cc1ccc(NC(=S)NCc2ccco2)cc1 | -2.67% (inactive)
Cc1ccnc(SCC(N)=O)n1 | -18.6% (inactive)
O=C(NCc1cccs1)C(=O)NCC1OCCCN1S(=O)(=O)c1ccc(F)cc1 (stereo not drawn) | -5.51% (inactive)
COc1ccc(-n2nnnc2SCC(=O)NCc2cccs2)cc1 | -4.68% (inactive)
COC(=O)c1ccc(C2C3=C(Nc4nnnn42)c2ccccc2OC3)cc1 (stereo not drawn) | -9.06% (inactive)
CC(C)OCCCNC(=O)CNC(=O)c1cccs1 | 14.6% (active)
Cc1occc1C(=O)N1CCCc2ccccc21 | 7.03% (inactive)
Cc1ccnc(-n2sc3ccccc3c2=O)n1 | 43.2% (active)
CC(C)OCC(O)CN1CCN(C(c2ccccc2)c2ccccc2)CC1 (stereo not drawn) | 2.7% (inactive)
COCCn1nnnc1C(c1cc2ccc(OC)cc2[nH]c1=O)N1CCc2ccccc2C1 (stereo not drawn) | 5.71% (inactive)
COc1ccc(N2C(=O)C3CCCN3C2c2cc(OC)c(OC)cc2OC)cc1 (stereo not drawn) | 14.8% (active)
COCCOC(=O)C1=C(C)Nc2nc(C)nn2C1c1ccccc1 (stereo not drawn) | 0.85% (inactive)
